Assay results from ChEMBL document CHEMBL4330069, “Boosting the efficacy of anti-MRSA β-lactam antibiotics via an easily accessible, non-cytotoxic and orally bioavailable FtsZ inhibitor” (Eur J Med Chem, 2019).
Converted amounts (≈) assume the structure as drawn.

What was measured:
L929 = experiment: Cytotoxicity against mouse L929 cells by MTS assay; format: cell-based
Summary of the method: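 MTS assay on L929 mouse fibroblasts; IC50 reported as the average of three independent measurements.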

Staphylococcus aureus [1] = experiment: Synergistic antibacterial activity against multidrug-resistant Staphylococcus aureus isolate 417 assessed as fractional Inhibitory concentration index in presence of amoxicillin by broth microdilution assay; format: functional
Staphylococcus aureus [2] = experiment: Synergistic antibacterial activity against multidrug-resistant Staphylococcus aureus isolate 1402 assessed as fractional Inhibitory concentration index in presence of cloxacillin by broth microdilution assay; format: functional
Summary of the method: (§1)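 CLSI broth microdilution run on clinical MRSA isolates with each β-lactam alone, the test agent alone, and the two combined; agents dissolved in DMSO. Growth inhibition was read by eye. FIC index = FIC(compound) + FIC(β-lactam), where each FIC is the MIC in combination divided by the MIC alone. An index ≤0.5 was taken as synergy.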

Staphylococcus aureus [3] = experiment: Synergistic antibacterial activity against multidrug-resistant Staphylococcus aureus isolate 1449 in presence of cloxacillin by broth microdilution assay; format: functional
Summary of the method: (§2)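 Clinical MRSA isolate panel; compound and β-lactam tested alone and in combination by CLSI broth microdilution, compounds dissolved in DMSO, growth inhibition scored by eye, run in duplicate. FIC index = FIC(compound) + FIC(drug), each the MIC in combination divided by the MIC alone; an index ≤ 0.5 was called synergy.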

Staphylococcus aureus [4] = experiment: Synergistic antibacterial activity against multidrug-resistant Staphylococcus aureus isolate 1749 assessed as fractional Inhibitory concentration index in presence of meropenem by broth microdilution assay; format: functional; summary of the method: as §1
Staphylococcus aureus [5] = experiment: Synergistic antibacterial activity against multidrug-resistant Staphylococcus aureus isolate 1449 in presence of meropenem by broth microdilution assay; format: functional; summary of the method: as §2
Staphylococcus aureus [6] = experiment: Synergistic antibacterial activity against multidrug-resistant Staphylococcus aureus isolate 200 assessed as fractional Inhibitory concentration index in presence of meropenem by broth microdilution assay; format: functional; summary of the method: as §1
Staphylococcus aureus [7] = experiment: Synergistic antibacterial activity against multidrug-resistant Staphylococcus aureus isolate 1749 in presence of methicillin by broth microdilution assay; format: functional; summary of the method: as §2
Staphylococcus aureus [8] = experiment: Antibacterial activity against multidrug-resistant Staphylococcus aureus isolate 3411 by broth microdilution assay; format: functional
Summary of the method: (§3)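 Broth microdilution MIC per CLSI guidelines against clinical MRSA isolates, for β-lactams and test compound alone and in combination. Compounds were dissolved in DMSO. Growth was read by eye, in duplicate. FIC index = FIC(compound) + FIC(drug); synergy defined as FIC index ≤0.5.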

Staphylococcus aureus [9] = experiment: Synergistic antibacterial activity against multidrug-resistant Staphylococcus aureus isolate 200 assessed as fractional Inhibitory concentration index in presence of cefuroxime by broth microdilution assay; format: functional; summary of the method: as §1
Staphylococcus aureus [10] = experiment: Synergistic antibacterial activity against multidrug-resistant Staphylococcus aureus isolate 1136 assessed as fractional Inhibitory concentration index in presence of cloxacillin by broth microdilution assay; format: functional; summary of the method: as §1
Staphylococcus aureus [11] = experiment: Synergistic antibacterial activity against multidrug-resistant Staphylococcus aureus isolate 1449 in presence of amoxicillin by broth microdilution assay; format: functional; summary of the method: as §2
Staphylococcus aureus [12] = experiment: Synergistic antibacterial activity against multidrug-resistant Staphylococcus aureus isolate 3589 in presence of methicillin by broth microdilution assay; format: functional
Staphylococcus aureus [13] = experiment: Antibacterial activity against multidrug-resistant Staphylococcus aureus isolate 231 by broth microdilution assay; format: functional; summary of the method: as §3
Staphylococcus aureus [14] = experiment: Synergistic antibacterial activity against multidrug-resistant Staphylococcus aureus isolate 1136 assessed as fractional Inhibitory concentration index in presence of methicillin by broth microdilution assay; format: functional; summary of the method: as §1
Staphylococcus aureus [15] = experiment: Antibacterial activity against Staphylococcus aureus ATCC 29213 after 20 hrs; format: functional; conditions: ATCC 29213, 20 h
Summary of the method: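 Broth microdilution MIC per CLSI guidelines, compounds dissolved in DMSO. Resistant mutants were selected by serial passage of ATCC 29213 in LB at 37 °C with shaking at 250 rpm. Each 20 h culture started at half the MIC, and the concentration was doubled at each transfer. Growth inhibition was read by eye, in duplicate.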

Staphylococcus aureus [16] = experiment: Synergistic antibacterial activity against multidrug-resistant Staphylococcus aureus isolate 256 in presence of amoxicillin by broth microdilution assay; format: functional
Summary of the method: (§4)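 CLSI broth microdilution on clinical MRSA isolates. MICs were measured for the β-lactam alone, the test agent alone and the two combined. Compounds were dissolved in DMSO, and growth inhibition was scored by eye. FIC index is the sum, over both agents, of MIC in combination divided by MIC alone. An FIC index ≤0.5 was taken as synergy.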

Staphylococcus aureus [17] = experiment: Synergistic antibacterial activity against multidrug-resistant Staphylococcus aureus isolate 3411 assessed as fractional Inhibitory concentration index in presence of cloxacillin by broth microdilution assay; format: functional
Staphylococcus aureus [18] = experiment: Synergistic antibacterial activity against multidrug-resistant Staphylococcus aureus isolate 1717 in presence of methicillin by broth microdilution assay; format: functional; summary of the method: as §2
Staphylococcus aureus [19] = experiment: Synergistic antibacterial activity against multidrug-resistant Staphylococcus aureus isolate 256 assessed as fractional Inhibitory concentration index in presence of meropenem by broth microdilution assay; format: functional
Staphylococcus aureus [20] = experiment: Synergistic antibacterial activity against multidrug-resistant Staphylococcus aureus isolate 774 in presence of meropenem by broth microdilution assay; format: functional
Staphylococcus aureus [21] = experiment: Synergistic antibacterial activity against multidrug-resistant Staphylococcus aureus isolate 2895 assessed as fractional Inhibitory concentration index in presence of methicillin by broth microdilution assay; format: functional
Staphylococcus aureus [22] = experiment: Synergistic antibacterial activity against multidrug-resistant Staphylococcus aureus isolate 358 in presence of cloxacillin by broth microdilution assay; format: functional
Staphylococcus aureus [23] = experiment: Synergistic antibacterial activity against multidrug-resistant Staphylococcus aureus isolate 1344 assessed as fractional Inhibitory concentration index in presence of meropenem by broth microdilution assay; format: functional; summary of the method: as §1
Staphylococcus aureus [24] = experiment: Synergistic antibacterial activity against multidrug-resistant Staphylococcus aureus isolate 3589 in presence of cloxacillin by broth microdilution assay; format: functional
Staphylococcus aureus [25] = experiment: Synergistic antibacterial activity against multidrug-resistant Staphylococcus aureus isolate 2224 assessed as fractional Inhibitory concentration index in presence of cefuroxime by broth microdilution assay; format: functional; summary of the method: as §1
Staphylococcus aureus [26] = experiment: Synergistic antibacterial activity against multidrug-resistant Staphylococcus aureus isolate 2901 assessed as fractional Inhibitory concentration index in presence of cefuroxime by broth microdilution assay; format: functional
Staphylococcus aureus [27] = experiment: Synergistic antibacterial activity against multidrug-resistant Staphylococcus aureus isolate 757 in presence of amoxicillin by broth microdilution assay; format: functional
Staphylococcus aureus [28] = experiment: Synergistic antibacterial activity against multidrug-resistant Staphylococcus aureus isolate 2490 in presence of cloxacillin by broth microdilution assay; format: functional; summary of the method: as §2
Staphylococcus aureus [29] = experiment: Synergistic antibacterial activity against multidrug-resistant Staphylococcus aureus isolate 2728 assessed as fractional Inhibitory concentration index in presence of methicillin by broth microdilution assay; format: functional
Staphylococcus aureus [30] = experiment: Synergistic antibacterial activity against multidrug-resistant Staphylococcus aureus isolate 2973 in presence of cloxacillin by broth microdilution assay; format: functional; summary of the method: as §4
Staphylococcus aureus [31] = experiment: Synergistic antibacterial activity against multidrug-resistant Staphylococcus aureus isolate 200 in presence of amoxicillin by broth microdilution assay; format: functional; summary of the method: as §2
Staphylococcus aureus [32] = experiment: Synergistic antibacterial activity against multidrug-resistant Staphylococcus aureus isolate 3580 in presence of cloxacillin by broth microdilution assay; format: functional
Staphylococcus aureus [33] = experiment: Antibacterial activity against multidrug-resistant Staphylococcus aureus isolate 417 by broth microdilution assay; format: functional; summary of the method: as §3
Staphylococcus aureus [34] = experiment: Synergistic antibacterial activity against multidrug-resistant Staphylococcus aureus isolate 2919 in presence of amoxicillin by broth microdilution assay; format: functional; summary of the method: as §4
Staphylococcus aureus [35] = experiment: Synergistic antibacterial activity against multidrug-resistant Staphylococcus aureus isolate 3332 assessed as fractional Inhibitory concentration index in presence of cloxacillin by broth microdilution assay; format: functional

Compound: CCCCCCCCCNc1ccc(F)c(C(N)=O)c1F
- IC50 (L929): > 100 µM
- fractional inhibitory concentration index (FICI) (Staphylococcus aureus [1]): 0.3
- fractional inhibitory concentration index (FICI) (Staphylococcus aureus [2]): 0.8
- MIC (Staphylococcus aureus [3]): 0.5 µg/mL
- fractional inhibitory concentration index (FICI) (Staphylococcus aureus [4]): 10
- MIC (Staphylococcus aureus [5]): 4 µg/mL
- fractional inhibitory concentration index (FICI) (Staphylococcus aureus [6]): 8
- MIC (Staphylococcus aureus [7]): 2 µg/mL
- MIC (Staphylococcus aureus [8]): 2 µg/mL (≈ 6.7 µM)
- fractional inhibitory concentration index (FICI) (Staphylococcus aureus [9]): 1
- fractional inhibitory concentration index (FICI) (Staphylococcus aureus [10]): 0.4
- MIC (Staphylococcus aureus [11]): 0.5 µg/mL
- MIC (Staphylococcus aureus [12]): 4 µg/mL
- MIC (Staphylococcus aureus [13]): 8 µg/mL (≈ 26.8 µM)
- fractional inhibitory concentration index (FICI) (Staphylococcus aureus [14]): 0.3
- MIC (Staphylococcus aureus [15]): 1 µg/mL (≈ 3.35 µM)
- MIC (Staphylococcus aureus [16]): 16 µg/mL
- fractional inhibitory concentration index (FICI) (Staphylococcus aureus [17]): 0.5
- MIC (Staphylococcus aureus [18]): 2 µg/mL
- fractional inhibitory concentration index (FICI) (Staphylococcus aureus [19]): 4
- MIC (Staphylococcus aureus [20]): 4 µg/mL
- fractional inhibitory concentration index (FICI) (Staphylococcus aureus [21]): 0.3
- MIC (Staphylococcus aureus [22]): 1 µg/mL
- fractional inhibitory concentration index (FICI) (Staphylococcus aureus [23]): 2
- MIC (Staphylococcus aureus [24]): 2 µg/mL
- fractional inhibitory concentration index (FICI) (Staphylococcus aureus [25]): 0.3
- fractional inhibitory concentration index (FICI) (Staphylococcus aureus [26]): 0.1
- MIC (Staphylococcus aureus [27]): 2 µg/mL
- MIC (Staphylococcus aureus [28]): 1 µg/mL
- fractional inhibitory concentration index (FICI) (Staphylococcus aureus [29]): 0.2
- MIC (Staphylococcus aureus [30]): 1 µg/mL
- MIC (Staphylococcus aureus [31]): 8 µg/mL
- MIC (Staphylococcus aureus [32]): 1 µg/mL
- MIC (Staphylococcus aureus [33]): 32 µg/mL (≈ 107 µM)
- MIC (Staphylococcus aureus [34]): 8 µg/mL
- fractional inhibitory concentration index (FICI) (Staphylococcus aureus [35]): 0.4
